Measurements taken from ChEMBL document CHEMBL1795271, “7-Alkyl-N(2)-substituted-3-deazaguanines. Synthesis, DNA polymerase III inhibition and antibacterial activity” (Bioorg Med Chem Lett, 2011).
≈ marks a conversion by molar mass, not a printed value.

Experiments:
Staphylococcus aureus [1] = assay: Antibacterial activity against Staphylococcus aureus Smith infected Swiss-webster mouse assessed as mouse survival at 30 mg/kg, ip administered 15 mins post-infection for 24 hrs relative to control; assay type: functional; details: route intraperitoneal
Method in brief: (§1)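 Male pathogen-free Swiss–Webster mice, 20–24 g, with free access to food and water. S. aureus Smith grown to log phase at 37 °C in LB, with CFU estimated from OD600. Cells washed in cold broth and injected IP in 0.5 mL broth. Groups of 5 or 10 mice dosed IP 15 min post-infection with vehicle (10% DMSO/peanut oil) or compound in vehicle. Daptomycin 30 mg/Kg in saline served as control.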

Enterococcus faecium = assay: Antibacterial activity against Enterococcus faecium ATCC 19434 after 16 to 24 hrs by twofold serial dilution method; assay type: functional
Escherichia coli = assay: Antibacterial activity against Escherichia coli J-53 after 16 to 24 hrs by twofold serial dilution method; assay type: functional
Bacillus subtilis = assay: Antibacterial activity against Bacillus subtilis BD54 after 16 to 24 hrs by twofold serial dilution method; assay type: functional
Enterococcus faecalis [2] = assay: Antibacterial activity against Enterococcus faecalis ATCC 29212 after 16 to 24 hrs by twofold serial dilution method; assay type: functional
Staphylococcus aureus [3] = assay: Antibacterial activity against methicillin-resistant Staphylococcus aureus ATCC 1094 after 16 to 24 hrs by twofold serial dilution method; assay type: functional
Enterococcus faecalis [4] = assay: Antibacterial activity against vancomycin-resistant Enterococcus faecalis after 16 to 24 hrs by twofold serial dilution method
Staphylococcus aureus [5] = assay: Antibacterial activity against Staphylococcus aureus ATCC 25923 after 16 to 24 hrs by twofold serial dilution method; assay type: functional
Staphylococcus aureus [6] = assay: Antibacterial activity against Staphylococcus aureus Smith infected Swiss-webster mouse assessed as mouse survival at 60 mg/kg, ip administered 15 mins post-infection for 24 hrs relative to control; assay type: functional; details: route intraperitoneal; method in brief: as §1
Staphylococcus aureus [7] = assay: Antibacterial activity against Staphylococcus aureus ATCC 13709 (Smith) after 16 to 24 hrs by twofold serial dilution method; assay type: functional
Staphylococcus aureus [8] = assay: Antibacterial activity against Staphylococcus aureus Smith infected Swiss-webster mouse assessed as mouse survival at 10 mg/kg, ip administered 15 mins post-infection for 24 hrs relative to control; assay type: functional; details: route intraperitoneal; method in brief: as §1

CC(=O)OCCCCCn1cnc2nc(NCc3ccc(Cl)c(Cl)c3)nc(O)c21
survival at 30 mg/kg (Staphylococcus aureus [1]): 50% | MIC (Enterococcus faecium): 1.25 µg/mL (≈ 2.85 µM) | MIC (Escherichia coli): > 80 µg/mL | MIC (Bacillus subtilis): 1.25 µg/mL (≈ 2.85 µM) | MIC (Enterococcus faecalis [2]): 1.25 µg/mL (≈ 2.85 µM) | MIC (Staphylococcus aureus [3]): 1.25 µg/mL (≈ 2.85 µM) | MIC (Enterococcus faecalis [4]): 5 µg/mL (≈ 11.4 µM) | MIC (Staphylococcus aureus [5]): 2.5 µg/mL (≈ 5.7 µM) | survival at 60 mg/kg (Staphylococcus aureus [6]): 80% | MIC (Staphylococcus aureus [7]): 1.25 µg/mL (≈ 2.85 µM) | survival at 10 mg/kg (Staphylococcus aureus [8]): 30%
